Test results from ChEMBL document CHEMBL2384930, “Interventional effects of plumbagin on experimental ulcerative colitis in mice” (J Nat Prod, 2013).
Activity calls are given as the source filed them. The calls are words filed in the database; no cut-off is given here.

Tests used:
Mus musculus [1] = test: Antiinflammatory activity in C57-B16/J mouse chronic DSS-induced ulcerative colitis model assessed as restoration of colon size at 6 to 10 mg/kg administered for total of 3 weeks for alternative weeks with water measured after 63 days; assay type: functional, organism-based
How it was run: (§1)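 Chronic model in female C57-BL6/J mice: three 3-week cycles of DSS, compound in drinking water and plain water, over 63 days. Mice euthanized by isoflurane overdose and colon length measured (cm). Clinical index scored from body weight change, colorectal length, stool consistency, occult blood and prolapse; n = 10. Statistics by ANOVA with Tukey test.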

Mus musculus [2] = test: Antiinflammatory activity in C57-B16/J mouse DSS-induced ulcerative colitis model assessed as reduction in monocyte aggregation at 10 mg/kg by hematoxylin-eosin staining-based microscopic analysis; assay type: functional, organism-based; set-up: dose 10 mg/kg
How it was run: (§2)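 Female C57-BL6/J mice, 8−10 weeks old, given 3% (w/v) DSS in drinking water. Compound dissolved in ethanol and mixed into drinking water, given ad libitum. Colorectal sections stained with hematoxylin and eosin and examined at 400× for crypts, goblet cells, submucosa and monocyte aggregation.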

Mus musculus [3] = test: Antiinflammatory activity in C57-B16/J mouse DSS-induced ulcerative colitis model assessed as restoration of submucosa at 10 mg/kg by hematoxylin-eosin staining-based microscopic analysis; assay type: functional, organism-based; set-up: dose 10 mg/kg; how it was run: as §2
Mus musculus [4] = test: Antiinflammatory activity in C57-B16/J mouse DSS-induced ulcerative colitis model assessed as restoration of crypts at 10 mg/kg by hematoxylin-eosin staining-based microscopic analysis; assay type: functional, organism-based; set-up: dose 10 mg/kg; how it was run: as §2
Mus musculus [5] = test: Antiinflammatory activity in C57-B16/J mouse DSS-induced ulcerative colitis model assessed as restoration of goblet cells at 10 mg/kg by hematoxylin-eosin staining-based microscopic analysis; assay type: functional, organism-based; set-up: dose 10 mg/kg; how it was run: as §2
Mus musculus [6] = test: Antiinflammatory activity in C57-B16/J mouse chronic DSS-induced ulcerative colitis model assessed as suppression of clinical symptoms at 8 to 10 mg/kg administered for total of 3 weeks for alternative weeks with water measured after 63 days; assay type: functional, organism-based; how it was run: as §1
Mus musculus [7] = test: Antiinflammatory activity in C57-B16/J mouse chronic DSS-induced ulcerative colitis model assessed as decrease in serum IL-17 level at 10 mg/kg administered for total of 3 weeks for alternative weeks with water measured after 63 days by ELISA relative to DSS-treated control; assay type: functional, organism-based; set-up: dose 10 mg/kg
How it was run: (§3)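 Chronic model, 63 days: three cycles of 1 week 3% DSS, then 1 week of compound in drinking water, then 1 week of water. Serum from clotted blood (overnight, 3000g 10 min) analysed by sandwich ELISA with capture/detection antibodies, streptavidin-HRP and substrate, read at 450 nm. Means ± SE, n = 8−10, one-way ANOVA with Tukey test.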

Mus musculus [8] = test: Antiinflammatory activity in C57-B16/J mouse chronic DSS-induced ulcerative colitis model assessed as decrease in serum IL-17 level at 8 mg/kg administered for total of 3 weeks for alternative weeks with water measured after 63 days by ELISA relative to DSS-treated control; assay type: functional, organism-based; set-up: dose 8 mg/kg; how it was run: as §3
Mus musculus [9] = test: Antiinflammatory activity in C57-B16/J mouse chronic DSS-induced ulcerative colitis model assessed as decrease in serum IFNgamma level at 10 mg/kg administered for total of 3 weeks for alternative weeks with water measured after 63 days by ELISA relative to DSS-treated control; assay type: functional, organism-based; set-up: dose 10 mg/kg; how it was run: as §3
Mus musculus [10] = test: Antiinflammatory activity in C57-B16/J mouse chronic DSS-induced ulcerative colitis model assessed as decrease in serum TNFalpha level at 10 mg/kg administered for total of 3 weeks for alternative weeks with water measured after 63 days by ELISA relative to DSS-treated control; assay type: functional, organism-based; set-up: dose 10 mg/kg; how it was run: as §3
Mus musculus [11] = test: Antiinflammatory activity in C57-B16/J mouse DSS-induced ulcerative colitis model assessed as reduction of inflammatory CD14+/CD16+ level in peripheral blood at 8 to 10 mg/kg by flow cytometric analysis relative to DSS-treated control; assay type: functional; conditions: dose mg/kg 8-10
How it was run: (§4)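 Acute model: female C57-BL6/J mice, 8−10 weeks old, given 3% (w/v) DSS in drinking water, with bottles refilled at days 3 and 5. Oral dosing in drinking water (6, 8, 10 mg/kg, ethanol-dissolved) from day 6. Whole blood stained with anti-CD14-FITC/anti-CD16-PE for 30 min in the dark, RBC-lysed, then flow cytometry. Classic CD14+/CD16−, inflammatory CD14+/CD16+; n = 8.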

Mus musculus [12] = test: Toxicity in C57-B16/J mouse DSS-induced ulcerative colitis model assessed as circulating CD14+/CD16- level at 6 to 10 mg/kg by flow cytometric analysis relative to DSS-treated control; assay type: organism-based; set-up: dose 6-10 mg/kg; conditions: in vivo; how it was run: as §4
Mus musculus [13] = test: Antiinflammatory activity in C57-B16/J mouse DSS-induced ulcerative colitis model assessed as reduction of inflammatory CD14+/CD16+ level in peripheral blood at 6 to 10 mg/kg by flow cytometric analysis relative to DSS-treated control; assay type: functional; set-up: scale not given: the % may be the effect or the level left; conditions: dose mg/kg 6-10; how it was run: as §4
[14] = Oral bioavailability in rat; assay type: ADME, organism-based; conditions: in vivo
Mus musculus [15] = test: Antiinflammatory activity in C57-B16/J mouse acute DSS-induced ulcerative colitis model assessed as reversal of body weight loss at 6 to 10 mg/kg administered on day 6 measured up to day 12; assay type: functional, organism-based
How it was run: (§5)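 Acute model: female C57-BL6/J mice, 8−10 weeks old, given 3% (w/v) DSS in drinking water. Dosing in drinking water ad libitum at 6, 8 or 10 mg/kg (ethanol stock) from day 6. Vehicle control received ethanol-water. Body weight recorded every other day as percent change. Disease index scored from weight change, stool consistency (1–4), fecal occult blood and prolapse; n = 10.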

Mus musculus [16] = test: Antiinflammatory activity in C57-B16/J mouse acute DSS-induced ulcerative colitis model assessed as suppression of clinical symptoms at 8 to 10 mg/kg administered on day 6 measured up to day 12; assay type: functional, organism-based; how it was run: as §5

CC1=CC(=O)c2c(O)cccc2C1=O [PLUMBAGIN]
Activity (Mus musculus [1]): Active | Activity (Mus musculus [2]): Active | Activity (Mus musculus [3]): Active | Activity (Mus musculus [4]): Active | Activity (Mus musculus [5]): Active | Activity (Mus musculus [6]): Active | Activity (Mus musculus [7]): Active | Activity (Mus musculus [8]): inactive | Activity (Mus musculus [9]): Active | Activity (Mus musculus [10]): Active | fold change (FC) (Mus musculus [11]): >3 | Activity (Mus musculus [12]): 77% | Activity (Mus musculus [13]): 0.3% | bioavailability [14]: 38% | Activity (Mus musculus [15]): inactive | Activity (Mus musculus [16]): Active
